According to ChEMBL document CHEMBL1121480, “Conversion of ergolines to hexahydro- and octahydrobenzo[f]quinolines (depyrroloergolines)” (1980):

What was measured:
Assay type in all cases: functional
Rattus norvegicus [1] = experiment: Evaluated for the prolactin inhibition at the dose 50 ug/kg administered intraperitoneally (treatment)
Summary of the method: (§1)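 Reserpinized male rats given 50 μg/kg ip; serum prolactin (ng/mL) measured by the method of Clemens et al. against vehicle controls; % inhibition from treated vs control means; mean ± SEM of 10 rats; significance versus control.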

Rattus norvegicus [2] = experiment: Evaluated for the Average turns per first 15 minutes after administration of 1 mg/kg intraperitoneally; conditions: route intraperitoneal
Rattus norvegicus [3] = experiment: Evaluated for the prolactin inhibition at the dose 50 ug/kg administered intraperitoneally; conditions: ip; summary of the method: as §1
Rattus norvegicus [4] = experiment: Evaluated for the rat turning after administration of 1 mg/kg intraperitoneally; conditions: route intraperitoneal

SMILES	serum prolactin level (Rattus norvegicus [1])	Average turns/first 15 min (Rattus norvegicus [2])	inhibition in vivo at 0.05 mg/kg (Rattus norvegicus [3])	Rat turning (Rattus norvegicus [4])
C[C@@H](CO)NC(=O)[C@@H]1C=C2c3cccc4[nH]cc(c34)C[C@H]2N(C)C1.O=C(O)/C=C\C(=O)O [ERGONOVINE MALEATE]	11.7 ng/mL	0	36%	0%
CC1=C[C@@H]2c3cccc4[nH]cc(c34)C[C@H]2N(C)C1 [AGROCLAVINE]	11.7 ng/mL	95	63%	100%
CC1=C[C@@H]2c3ccccc3CC[C@H]2N(C)C1.O=C(O)C(=O)O [DEPYRROLO AGROCLAVINE]	35.2 ng/mL	0	9%	0%
CCCN1C[C@H](CSC)C[C@@H]2c3ccccc3CC[C@H]21.O=C(O)C(=O)O [DEPYRROLO PERGOLIDE]	11.6 ng/mL	48	35%	67%
CCCN1C[C@H](CSC)C[C@@H]2c3cccc4[nH]cc(c34)C[C@H]21 [PERGOLIDE]	1.6 ng/mL	102	95%	100%
C[C@@H](CO)NC(=O)C1C=C2c3ccccc3CC[C@H]2N(C)C1 (some centres undefined) [DEPYRROLO ERGONOVINE]	28.4 ng/mL	0	-24%	0%
